Source: ChEMBL document CHEMBL5149991 (J Med Chem, 2021)
pEC50, pKd, pKi: −log10 of the molar value.

Assays:
Histamine H2 receptor [1] = target: T1, Histamine H2 receptor (Homo sapiens, UniProt P25021); assay: Displacement of [3H]UR-DE257 from human histamine H2 receptor stably expressed in baculovirus infected Sf9 cell membrane co-expressing RG-Salpha S incubated for 60 mins by scintillation counting analysis; type: cell membranes
Histamine H3 receptor [2] = target: T2, Histamine H3 receptor (Homo sapiens, UniProt Q9Y5N1); assay: Displacement of [3H]UR-PI294 from human histamine H3 receptor stably expressed in baculovirus infected Sf9 cell membrane co-expressing G-alphai2 and G-beta1gamma2 incubated for 60 mins by scintillation counting analysis; type: cell membranes
T2 sequence (Q9Y5N1 whole entry): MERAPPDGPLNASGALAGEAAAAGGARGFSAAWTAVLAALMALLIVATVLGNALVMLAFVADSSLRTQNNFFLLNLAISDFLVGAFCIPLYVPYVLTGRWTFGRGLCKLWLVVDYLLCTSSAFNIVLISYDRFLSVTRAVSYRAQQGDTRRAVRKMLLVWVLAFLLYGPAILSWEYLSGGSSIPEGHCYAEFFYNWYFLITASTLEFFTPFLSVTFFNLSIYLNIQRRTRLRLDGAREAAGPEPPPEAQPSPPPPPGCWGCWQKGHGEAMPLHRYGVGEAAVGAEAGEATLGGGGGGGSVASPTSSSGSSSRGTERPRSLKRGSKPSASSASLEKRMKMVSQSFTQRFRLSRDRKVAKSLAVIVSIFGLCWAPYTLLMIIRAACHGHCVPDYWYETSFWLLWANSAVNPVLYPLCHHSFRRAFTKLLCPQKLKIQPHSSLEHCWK
How it was run: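 hH3R + Gαi2 + Gβ1γ2 expressed in Sf9 membranes. […] Mean ± SEM from N independent experiments in triplicate.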

Histamine H1 receptor = Histamine H1 receptor (Homo sapiens, UniProt P35367)
Chain of Histamine H1 receptor (P35367 whole entry): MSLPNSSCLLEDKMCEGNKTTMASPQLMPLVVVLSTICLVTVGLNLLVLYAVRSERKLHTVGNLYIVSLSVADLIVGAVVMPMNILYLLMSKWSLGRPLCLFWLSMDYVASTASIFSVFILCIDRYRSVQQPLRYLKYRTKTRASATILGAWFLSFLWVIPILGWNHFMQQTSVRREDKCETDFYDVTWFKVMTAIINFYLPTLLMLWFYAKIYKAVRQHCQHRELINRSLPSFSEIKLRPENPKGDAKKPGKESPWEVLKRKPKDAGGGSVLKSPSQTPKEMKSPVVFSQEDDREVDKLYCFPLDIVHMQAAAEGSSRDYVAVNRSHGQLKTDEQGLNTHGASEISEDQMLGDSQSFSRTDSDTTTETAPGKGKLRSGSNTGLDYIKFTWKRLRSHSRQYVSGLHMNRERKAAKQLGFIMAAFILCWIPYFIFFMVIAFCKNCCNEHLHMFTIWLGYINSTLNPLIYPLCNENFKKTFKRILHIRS

Histamine H4 receptor = Histamine H4 receptor (Homo sapiens, UniProt Q9H3N8)
Chain of Histamine H4 receptor (Q9H3N8 whole entry): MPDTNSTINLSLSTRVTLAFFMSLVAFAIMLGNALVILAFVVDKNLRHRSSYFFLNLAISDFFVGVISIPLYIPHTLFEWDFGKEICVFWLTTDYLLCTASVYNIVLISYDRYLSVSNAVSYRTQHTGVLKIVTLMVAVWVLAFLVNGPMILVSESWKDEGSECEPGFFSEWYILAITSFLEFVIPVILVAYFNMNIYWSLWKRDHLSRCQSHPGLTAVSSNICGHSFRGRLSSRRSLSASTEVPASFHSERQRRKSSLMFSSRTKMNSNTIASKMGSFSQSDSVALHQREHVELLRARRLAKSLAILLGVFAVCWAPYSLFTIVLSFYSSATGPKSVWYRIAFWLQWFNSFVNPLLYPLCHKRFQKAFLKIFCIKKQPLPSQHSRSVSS

Histamine H2 receptor [3] = target: T1, Histamine H2 receptor; assay: Agonist activity at human histamine H2 receptor stably expressed in HEK293T cells co-expressing NlucN-mGs/hH2R-NlucC assessed as induction of mini-Gs protein recruitment using furimazine as substrate measured for 45 mins by luminescence assay
Histamine H3 receptor [4] = target: T2, Histamine H3 receptor
[5] = Chemical stability in pH 7.4 buffer measured at 0 to 2 weeks by HPLC analysis; type: physicochemical; details: time 0-2 weeks
Histamine H2 receptor [6] = target: T1, Histamine H2 receptor; assay: Agonist activity at human histamine H2 receptor stably expressed in HEK293T cells co-expressing ARRB2 incubated for 60 mins by beta-arrestin2 recruitment assay; type: functional, cell-based

T1 sequence (P25021 whole entry): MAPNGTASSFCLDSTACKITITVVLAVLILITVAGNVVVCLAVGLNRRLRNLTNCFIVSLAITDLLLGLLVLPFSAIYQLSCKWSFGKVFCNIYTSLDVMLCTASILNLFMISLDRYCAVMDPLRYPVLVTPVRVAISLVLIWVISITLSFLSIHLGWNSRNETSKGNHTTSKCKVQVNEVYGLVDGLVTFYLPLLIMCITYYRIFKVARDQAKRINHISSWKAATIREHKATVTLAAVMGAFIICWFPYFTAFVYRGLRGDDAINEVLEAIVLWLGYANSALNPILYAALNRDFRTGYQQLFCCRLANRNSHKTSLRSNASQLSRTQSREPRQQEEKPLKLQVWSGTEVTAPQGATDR

SMILES	pKi (Histamine H2 receptor [1])	pKi (Histamine H3 receptor [2])	pKd (Histamine H1 receptor)	pKi (Histamine H1 receptor)	pKd (Histamine H4 receptor)	pKi (Histamine H4 receptor)	pEC50 (Histamine H2 receptor [3])	pKd (Histamine H3 receptor [4])	pKi (Histamine H3 receptor [4])	Stability [5]	pEC50 (Histamine H2 receptor [6])
C[C@@H](NC(=O)/N=C(\N)NCCCc1c[nH]cn1)c1ccccc1	8.21	8.77	8.35	5.40	7.80	8.07	–	–	–	–	–
CCCN[C@H]1CCc2nc(N)sc2C1 [PRAMIPEXOLE]	4.86	–	8.35	–	7.80	–	6.78	–	–	–	–
C[C@@H](NC(=O)/N=C(\N)NCCCn1cc(CN(C)C)nn1)c1ccccc1	5.35	4.99	8.35	< 5.00	7.80	< 5.00	–	–	–	–	–
Cc1nc(N)sc1-c1cccc(N/C(N)=N/C(=O)NCc2ccccc2)c1	6.52	< 5.00	8.35	5.14	7.80	< 5.00	–	–	–	–	–
Cc1ccc(CC(C)CNC(=O)/N=C(\N)NCC2CCc3nc(N)sc3C2)cc1 (centres undefined)	6.97	–	8.35	6.74	7.80	5.47	–	8.52	5.71	–	–
CCCCCNC(=O)/N=C(\N)Nc1cccc(-c2sc(N)nc2C)c1.O=C(O)C(F)(F)F.O=C(O)C(F)(F)F	6.72	5.02	8.35	5.18	7.80	5.13	–	–	–	Stable	–
Cc1nc(N)oc1CCCN/C(N)=N/C(=O)NCC(C)C1CCCCC1.O=C(O)C(F)(F)F.O=C(O)C(F)(F)F (centres undefined)	6.61	5.08	8.35	5.22	7.80	5.12	–	–	–	Stable	–
CCCCCNC(=O)/N=C(\N)NCCCc1cnc(N)s1.O=C(O)C(F)(F)F.O=C(O)C(F)(F)F	7.64	< 5.00	8.35	5.02	7.80	< 5.00	8.22	–	–	Stable	7.25
Cc1nnc(CCCN/C(N)=N/C(=O)NCCCCCCCCN)s1	5.74	4.93	8.35	6.51	7.80	< 5.00	–	–	–	–	–
Cc1nc(N)sc1-c1ccc(N/C(N)=N/C(=O)NCc2ccccc2)cc1	6.67	5.07	8.35	5.89	7.80	4.92	–	8.52	5.07	–	–
Cc1nnc(CCCN/C(N)=N/C(=O)NCc2ccccc2)s1	5.25	< 5.00	8.35	4.97	7.80	< 5.00	–	–	–	–	–
Cc1nc(N)oc1CCCN/C(N)=N/C(=O)NCc1ccccc1	6.41	< 5.00	8.35	5.05	7.80	< 5.00	–	–	–	–	–
Cc1nc(N)sc1-c1ccc(N/C(N)=N/C(=O)NCC(C)C2CCCCC2)cc1 (centres undefined)	6.51	5.25	8.35	5.54	7.80	5.11	–	–	–	–	–
Cc1ccc(CC(C)CNC(=O)/N=C(\N)Nc2cccc(-c3sc(N)nc3C)c2)cc1 (centres undefined)	6.63	4.89	8.35	5.28	7.80	5.13	–	–	–	–	–
N/C(=N\C(=O)NCc1ccccc1)NCC1CCc2nc(N)sc2C1 (centres undefined)	6.52	–	8.35	5.41	7.80	5.23	–	8.52	4.95	–	–
Cc1nc(N)sc1-c1ccc(N/C(N)=N/C(=O)NCC(C)CCCc2ccccc2)cc1 (centres undefined)	6.50	5.10	8.35	5.12	7.80	5.22	–	8.52	5.10	–	–
CCCCCNC(=O)/N=C(\N)NCC1CCc2nc(N)sc2C1.O=C(O)C(F)(F)F.O=C(O)C(F)(F)F (centres undefined)	6.81	5.18	8.35	5.28	7.80	5.23	–	8.52	5.18	Stable	–
